Reference: ChEMBL document CHEMBL1667760, “Synthesis and biological evaluation of 3,5-diaryl isoxazoline/isoxazole linked 2,3-dihydroquinazolinone hybrids as anticancer agents” (2011)
Structures can show the parent of a compound that is named as a salt. The source made the active and inactive calls. The calls are words filed in the database; no cut-off is given here.

Columns and labels:
KB = assay: Cytotoxicity against human KB cells after 48 hrs by sulforhodamine B assay; type: functional
Outline: (§1)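 Cells were grown in RPMI 1640 with 10% FBS and 2 mM L-glutamine, plated at densities set by doubling time, and pre-incubated 24 h at 37 °C, 5% CO2. Drugs were tested at 0.1, 1, 10 and 100 µM in triplicate wells for 48 h continuous exposure. Cells were fixed with 10% TCA (final) and stained with 0.4% SRB. A540 was read against a 690 nm reference, and percent growth was calculated relative to control. Experiments were repeated three times.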

A2780 = assay: Cytotoxicity against human A2780 cells after 48 hrs by sulforhodamine B assay; type: functional; settings: A2780, 48 h; outline: as §1
A549 = assay: Cytotoxicity against human A549 cells after 48 hrs by sulforhodamine B assay; type: functional; settings: A549, 48 h, read-out: GI50; outline: as §1
OVCAR-8 = assay: Cytotoxicity against human OVCAR8 cells after 48 hrs by sulforhodamine B assay; type: functional; settings: OVCAR-8, 48 h, read-out: GI50
Outline: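 Run by the NCI 60-cell-line screen. A one-dose pre-test was done first, followed by the main test over a 5-log dose range (10^-4 to 10^-8 M). Results are reported as log molar GI50 (50% net growth inhibition), TGI (total growth inhibition) and LC50 (50% net cell death), with mean-graph midpoints across all lines.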

PC-3 = assay: Cytotoxicity against human PC3 cells after 48 hrs by sulforhodamine B assay; type: functional; settings: PC-3, 48 h, read-out: GI50; outline: as §1
MCF7 [1] = assay: Cell cycle arrest in human MCF7 cells assessed as accumulation at G0 phase at 5 uM after 24 hrs using propidium iodide staining by flow cytometry relative to control; type: functional
Outline: (§2)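 MCF-7 cells were seeded at 5×10^5 per 60 mm dish and grown 24 h. They were then exposed to 5 uM compound for a further 24 h, with untreated control cells alongside. Cells were trypsinised, fixed in ice-cold 70% ethanol (4 °C, 30 min), treated with 1 mg/ml RNase A (37 °C, 30 min) and stained with propidium iodide/citrate/Triton solution. DNA content was read by flow cytometry on 20,000 events.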

MCF7 [2] = assay: Reduction of cyclin A expression in human MCF7 cells at 5 uM after 24 hrs by Western blotting; type: functional, cell-based
Outline: (§3)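 MCF-7 cells, kept in DMEM with 10% fetal calf serum at 37 °C under 5% CO2, treated 24 h. Lysis in ice-cold RIPA with protease inhibitors; Bradford quantitation; 30 µg protein per lane on 12% SDS-PAGE, then PVDF. Primary antibodies (1:500) at 4 °C overnight; HRP secondary (1:2000); chemiluminescence detection; β-actin loading control.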

MCF7 [3] = assay: Induction of apoptosis in human MCF7 cells assessed as increase of cleaved PARP level at 5 uM after 24 hrs by Western blotting; type: functional, cell-based; outline: as §3
MCF7 [4] = assay: Cell cycle arrest in human MCF7 cells assessed as accumulation at S phase at 5 uM after 24 hrs using propidium iodide staining by flow cytometry relative to control; type: functional; outline: as §2
MCF7 [5] = assay: Cell cycle arrest in human MCF7 cells assessed as accumulation at G2/M phase at 5 uM after 24 hrs using propidium iodide staining by flow cytometry relative to control; type: functional; outline: as §2
MCF7 [6] = assay: Cell cycle arrest in human MCF7 cells assessed as accumulation at G1 phase at 5 uM after 24 hrs using propidium iodide staining by flow cytometry relative to control; type: functional; outline: as §2
Tubulin (Homo sapiens) = Tubulin (Homo sapiens) (UniProt P68371+Q9H4B7+P0DPH7+P68366+Q13509+Q71U36+P04350+Q3ZCM7+P07437+P68363+Q9BQE3+Q6PEY2+Q13885+Q9BVA1+Q9BUF5); settings: MCF7, 2.5 uM
MCF7 [7] = assay: Induction of apoptosis in human MCF7 cells assessed as nuclear fragmentation at 2.5 uM after 48 hrs by DAPI staining; type: functional, cell-based
Outline: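 MCF-7 cells grown on glass coverslips and incubated 48 h with or without compound. Fixed in 3% paraformaldehyde/0.02% glutaraldehyde in PBS, stained with DAPI, and nuclear morphology examined by fluorescence microscopy.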

| Compound | GI50 (KB) [µM] | GI50 (A2780) [µM] | GI50 (A549) [nM] | GI50 (OVCAR-8) [nM] | GI50 (PC-3) [nM] | Activity (MCF7 [1]) [%] | Activity (MCF7 [2]) | Activity (MCF7 [3]) | Activity (MCF7 [4]) [%] | Activity (MCF7 [5]) [%] | Activity (MCF7 [6]) [%] | inhibition (Tubulin (Homo sapiens)) | Activity (MCF7 [7]) |
| --- | --- | --- | --- | --- | --- | --- | --- | --- | --- | --- | --- | --- | --- |
| COc1ccc(C2NC(=O)c3ccccc3N2)cc1OCCCCOc1c(OC)cc(-c2cc(-c3cc(OC)c(OC)c(OC)c3)no2)cc1OC (stereo unspecified) | 26 | 2 | 180 | 25000 | 2000 |  |  |  |  |  |  |  |  |
| COc1ccc(/C=C\c2cc(OC)c(OC)c(OC)c2)cc1O [COMBRETASTATIN A4] |  |  |  |  |  | 2.53 | Active | Active | 15.92 | 65.5 | 16.05 |  |  |
| COc1cc(C2=NOC(c3cc(OC)c(OC)c(OC)c3)C2)cc(OC)c1O (stereo unspecified) |  |  |  |  |  | 0.5 |  |  | 20.6 | 34.36 | 44.54 |  |  |
| COc1cccc2c1C(=O)c1c(O)c3c(c(O)c1C2=O)C[C@@](O)(C(=O)CO)C[C@@H]3O[C@H]1C[C@H](N)[C@H](O)[C@H](C)O1 [DOXORUBICIN HYDROCHLORIDE] | 0.19 | 0.18 | 130 | 150 | 160 |  |  |  |  |  |  |  |  |
| COc1cc(C2NC(=O)c3ccccc3N2)ccc1OCCCCOc1cc(C2CC(c3cc(OC)c(OC)c(OC)c3)=NO2)ccc1OC (stereo unspecified) | 30 | 22 | 150 | 180 | 2800 |  |  |  |  |  |  |  |  |
| COc1cc(C2NC(=O)c3ccccc3N2)ccc1OCCCCCOc1cc(C2CC(c3cc(OC)c(OC)c(OC)c3)=NO2)ccc1OC (stereo unspecified) | 27 | > 100 | 160 | 140 | 2400 |  |  |  |  |  |  |  |  |
| COc1ccc(-c2cc(-c3cc(OC)c(OC)c(OC)c3)on2)cc1OCCCCOc1cc(C2NC(=O)c3ccccc3N2)ccc1OC (stereo unspecified) | > 100 | > 100 | > 100000 | 150 | 2100 |  |  |  |  |  |  |  |  |
| COC(=O)Nc1nc2cc(C(=O)c3cccs3)ccc2[nH]1 |  |  |  |  |  |  |  |  |  |  |  | Active | Active |
| COc1cc(C2NC(=O)c3ccccc3N2)ccc1OCCCOc1c(OC)cc(C2=NOC(c3cc(OC)c(OC)c(OC)c3)C2)cc1OC (stereo unspecified) | 22 | > 100 | 20000 | 280 | 520 |  |  |  |  |  |  |  |  |
| COc1cc(C2NC(=O)c3ccccc3N2)ccc1OCCCCCBr (stereo unspecified) |  |  |  |  |  | 1.61 |  |  | 12.75 | 16.64 | 69 |  |  |
| COc1cc(C2NC(=O)c3ccccc3N2)ccc1OCCCOc1cc(C2CC(c3cc(OC)c(OC)c(OC)c3)=NO2)ccc1OC (stereo unspecified) | 28 | 26 | 170 | 170 | 2500 |  |  |  |  |  |  |  |  |
| COc1cc(C2NC(=O)c3ccccc3N2)ccc1OCCCCOc1c(OC)cc(C2=NOC(c3cc(OC)c(OC)c(OC)c3)C2)cc1OC (stereo unspecified) | 21 | > 100 | 14000 | 300 | 460 |  |  |  |  |  |  |  |  |
